Measured values from ChEMBL document CHEMBL4118021, “Studies of TAK1-centered polypharmacology with novel covalent TAK1 inhibitors” (Bioorg Med Chem, 2017).
Each block holds one compound with its values, some of them ahead of it. Calls of active or inactive are those of the source. No cut-off for these calls is given here.

How the values were obtained:
Type in all cases: cell-based
[1] = target: MAP/microtubule affinity-regulating kinase 3 (Homo sapiens) (UniProt P27448); assay: Inhibition of MARK3 in human SKCO1 cells at 1 uM after 4 hrs using biotin labeled EVAIKIIDKTQLNPTSLQK probe by mass-spectrometric analysis relative to control
[2] = target: Peripheral plasma membrane protein CASK (Homo sapiens) (UniProt O14936); assay: Inhibition of CASK in human SKCO1 cells at 1 uM after 4 hrs using biotin labeled ETGQQFAVKIVDVAK probe by mass-spectrometric analysis relative to control
[3] = target: Phosphatidylinositol 5-phosphate 4-kinase type-2 gamma (Homo sapiens) (UniProt Q8TBX8); assay: Inhibition of PIP4K2C in human SKCO1 cells at 1 uM after 4 hrs using biotin labeled TLVIKEVSSEDIADMHSNLSNYHQYIVK probe by mass-spectrometric analysis relative to control
[4] = target: ADP-ribosylation factor-like protein 2 (Homo sapiens) (UniProt P36404); assay: Binding affinity to ARL2 in human NCI-H358 cells at 1 uM by mass spectrometry based pull down assay
[5] = target: Actin-related protein 2/3 complex subunit 1B (Homo sapiens) (UniProt O15143); assay: Binding affinity to ARPC1B in human NCI-H358 cells at 1 uM by mass spectrometry based pull down assay
[6] = target: Calponin-2 (Homo sapiens) (UniProt Q99439); assay: Binding affinity to CNN2 in human NCI-H358 cells at 1 uM by mass spectrometry based pull down assay
[7] = target: AP2-associated protein kinase 1 (Homo sapiens) (UniProt Q2M2I8); assay: Binding affinity to AAK1 in human NCI-H358 cells at 1 uM by mass spectrometry based pull down assay
Outline: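 NCI-H23 or NCI-H358 cells were grown and lysed. Lysates were incubated overnight at 4 °C with 1 μM biotinylated covalent probe or DMSO, then pulled down on streptavidin beads. Proteins were run on polyacrylamide gels and stained with Coomassie. Bands were excised, digested and identified by mass spectrometry.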

[8] = target: Importin subunit alpha-1 (Homo sapiens) (UniProt P52292); assay: Binding affinity to KPNA2 in human NCI-H358 cells at 1 uM by mass spectrometry based pull down assay
[9] = system: NCI-H23; assay: Binding affinity to PSMA3 in human NCI-H23 cells at 1 uM by mass spectrometry based pull down assay
[10] = target: E3 ubiquitin-protein ligase HUWE1 (Homo sapiens) (UniProt Q7Z6Z7); assay: Binding affinity to HUWE1 in human NCI-H23 cells at 1 uM by mass spectrometry based pull down assay
[11] = target: Eukaryotic translation initiation factor 6 (Homo sapiens) (UniProt P56537); assay: Binding affinity to EIF6 in human NCI-H358 cells at 1 uM by mass spectrometry based pull down assay
[12] = target: 5'-nucleotidase domain-containing protein 1 (Homo sapiens) (UniProt Q5TFE4); assay: Binding affinity to NT5DC1 in human NCI-H23 cells at 1 uM by mass spectrometry based pull down assay
[13] = target: Sequestosome-1 (Homo sapiens) (UniProt Q13501); assay: Binding affinity to SQSTM1 in human NCI-H358 cells at 1 uM by mass spectrometry based pull down assay
[14] = target: Tropomyosin alpha-4 chain (Homo sapiens) (UniProt P67936); assay: Binding affinity to TPM4 in human NCI-H358 cells at 1 uM by mass spectrometry based pull down assay
[15] = target: Actin-related protein 2/3 complex subunit 5 (Homo sapiens) (UniProt O15511); assay: Binding affinity to ARPC5 in human NCI-H358 cells at 1 uM by mass spectrometry based pull down assay
[16] = target: Translation initiation factor eIF2B subunit gamma (Homo sapiens) (UniProt Q9NR50); assay: Binding affinity to EIF2B3 in human NCI-H358 cells at 1 uM by mass spectrometry based pull down assay
[17] = target: T1, 80S Ribosome (Homo sapiens) (UniProt P08865+P42677+P62753+P15880+P23396+P61247+P62701+P22090+P46782+P62081+P62241+P46781+P46783+P62280+P25398+P62277+P62263+P62841+P62244+P62249+P08708+P62269+P39019+P60866+P63220+P62266+P62847+P62851+P62854+P62979+P62857+P62273+P62861+P39023+P36578+P46777+Q02878+P18124+P62424+P62917+P32969+P27635+P62906+P62913+P30050+P26373+P40429+P50914+P61313+P18621+Q07020+Q02543+P84098+P46778+P35268+P62829+P62750+P83731+P61254+P61353+P46776+P46779+P47914+P62888+P62899+P62910+P49207+P42766+P18077+Q9Y3U8+P83881+P61927+P61513+P63173+P62891+P62945+P05388+P05386); assay: Binding affinity to RPS25 in human NCI-H23 cells at 1 uM by mass spectrometry based pull down assay
[18] = target: Protein disulfide-isomerase A3 (Homo sapiens) (UniProt P30101); assay: Binding affinity to PDIA3 in human NCI-H358 cells at 1 uM by mass spectrometry based pull down assay
[19] = target: U5 small nuclear ribonucleoprotein 200 kDa helicase (Homo sapiens) (UniProt O75643); assay: Binding affinity to SNRNP200 in human NCI-H23 cells at 1 uM by mass spectrometry based pull down assay
[20] = target: RuvB-like 2 (Homo sapiens) (UniProt Q9Y230); assay: Binding affinity to RUVBL2 in human NCI-H358 cells at 1 uM by mass spectrometry based pull down assay
[21] = target: T1, 80S Ribosome (Homo sapiens); assay: Binding affinity to RPL10A in human NCI-H358 cells at 1 uM by mass spectrometry based pull down assay
[22] = target: UV radiation resistance-associated gene protein (Homo sapiens) (UniProt Q9P2Y5); assay: Binding affinity to UVRAG in human NCI-H23 cells at 1 uM by mass spectrometry based pull down assay
[23] = target: Thioredoxin (Homo sapiens) (UniProt P10599); assay: Binding affinity to TXN in human NCI-H23 cells at 1 uM by mass spectrometry based pull down assay
[24] = target: Eukaryotic translation initiation factor 3 subunit I (Homo sapiens) (UniProt Q13347); assay: Binding affinity to EIF3I in human NCI-H23 cells at 1 uM by mass spectrometry based pull down assay
[25] = target: ATP-dependent RNA helicase DDX3X (Homo sapiens) (UniProt O00571); assay: Binding affinity to DDX3X in human NCI-H358 cells at 1 uM by mass spectrometry based pull down assay
[26] = target: Thioredoxin-like protein 1 (Homo sapiens) (UniProt O43396); assay: Binding affinity to TXNL1 in human NCI-H23 cells at 1 uM by mass spectrometry based pull down assay
[27] = target: Quinone oxidoreductase (Homo sapiens) (UniProt Q08257); assay: Binding affinity to CRYZ in human NCI-H358 cells at 1 uM by mass spectrometry based pull down assay

5'-nucleotidase domain-containing protein 1 (Homo sapiens), sequence (Q5TFE4 whole entry, the tested form may be a part): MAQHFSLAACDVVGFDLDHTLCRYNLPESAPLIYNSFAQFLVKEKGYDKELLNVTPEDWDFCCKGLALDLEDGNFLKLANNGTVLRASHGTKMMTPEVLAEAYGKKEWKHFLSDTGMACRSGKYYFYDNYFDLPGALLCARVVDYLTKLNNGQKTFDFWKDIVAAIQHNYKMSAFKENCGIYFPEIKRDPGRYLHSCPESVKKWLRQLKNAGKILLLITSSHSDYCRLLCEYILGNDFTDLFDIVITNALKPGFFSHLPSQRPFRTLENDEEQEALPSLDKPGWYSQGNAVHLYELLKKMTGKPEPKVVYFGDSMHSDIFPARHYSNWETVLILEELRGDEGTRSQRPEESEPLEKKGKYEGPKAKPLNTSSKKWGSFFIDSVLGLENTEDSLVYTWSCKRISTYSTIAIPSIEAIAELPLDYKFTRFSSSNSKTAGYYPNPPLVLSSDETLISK
Thioredoxin-like protein 1 (Homo sapiens), sequence (O43396 whole entry): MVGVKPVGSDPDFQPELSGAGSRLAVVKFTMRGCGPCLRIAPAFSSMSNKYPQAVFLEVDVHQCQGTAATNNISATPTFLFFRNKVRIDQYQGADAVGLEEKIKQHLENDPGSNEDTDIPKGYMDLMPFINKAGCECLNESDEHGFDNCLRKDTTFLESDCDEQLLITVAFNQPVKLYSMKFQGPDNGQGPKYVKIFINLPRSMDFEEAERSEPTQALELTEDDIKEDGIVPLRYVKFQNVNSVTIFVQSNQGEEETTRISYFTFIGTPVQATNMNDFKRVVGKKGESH
Phosphatidylinositol 5-phosphate 4-kinase type-2 gamma (Homo sapiens), sequence (Q8TBX8 whole entry): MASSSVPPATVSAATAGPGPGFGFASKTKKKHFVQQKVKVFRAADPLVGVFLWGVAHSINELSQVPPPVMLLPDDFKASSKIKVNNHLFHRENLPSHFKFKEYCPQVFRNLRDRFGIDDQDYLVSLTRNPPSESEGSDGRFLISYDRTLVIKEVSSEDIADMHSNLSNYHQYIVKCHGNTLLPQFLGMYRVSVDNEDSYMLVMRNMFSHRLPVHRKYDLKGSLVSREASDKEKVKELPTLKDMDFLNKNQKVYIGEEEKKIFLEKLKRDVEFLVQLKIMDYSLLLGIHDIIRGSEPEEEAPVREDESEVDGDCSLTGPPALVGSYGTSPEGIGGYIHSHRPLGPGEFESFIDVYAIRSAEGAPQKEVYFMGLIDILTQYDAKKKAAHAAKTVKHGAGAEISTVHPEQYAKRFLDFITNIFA
Thioredoxin (Homo sapiens), sequence (P10599 whole entry): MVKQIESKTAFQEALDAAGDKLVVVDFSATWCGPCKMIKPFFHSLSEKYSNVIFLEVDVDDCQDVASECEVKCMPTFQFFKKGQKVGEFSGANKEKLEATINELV
UV radiation resistance-associated gene protein (Homo sapiens), sequence (Q9P2Y5 whole entry): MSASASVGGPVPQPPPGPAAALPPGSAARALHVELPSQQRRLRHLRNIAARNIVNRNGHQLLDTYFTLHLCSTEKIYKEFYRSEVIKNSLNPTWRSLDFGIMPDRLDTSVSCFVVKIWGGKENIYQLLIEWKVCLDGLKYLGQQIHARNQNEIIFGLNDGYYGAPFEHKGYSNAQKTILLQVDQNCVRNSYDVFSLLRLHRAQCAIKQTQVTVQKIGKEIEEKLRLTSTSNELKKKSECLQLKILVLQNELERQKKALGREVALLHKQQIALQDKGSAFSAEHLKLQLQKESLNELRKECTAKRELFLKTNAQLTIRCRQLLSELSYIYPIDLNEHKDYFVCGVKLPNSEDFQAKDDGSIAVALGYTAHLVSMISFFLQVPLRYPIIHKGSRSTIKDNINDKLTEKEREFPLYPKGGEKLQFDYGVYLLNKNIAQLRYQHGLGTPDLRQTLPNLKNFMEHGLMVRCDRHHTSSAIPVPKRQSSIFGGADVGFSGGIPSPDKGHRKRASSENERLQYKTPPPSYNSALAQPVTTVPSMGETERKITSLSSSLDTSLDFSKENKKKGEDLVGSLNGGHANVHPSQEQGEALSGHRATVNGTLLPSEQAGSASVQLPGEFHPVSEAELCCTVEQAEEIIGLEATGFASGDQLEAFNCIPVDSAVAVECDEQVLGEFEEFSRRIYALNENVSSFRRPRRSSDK
Calponin-2 (Homo sapiens), sequence (Q99439 whole entry): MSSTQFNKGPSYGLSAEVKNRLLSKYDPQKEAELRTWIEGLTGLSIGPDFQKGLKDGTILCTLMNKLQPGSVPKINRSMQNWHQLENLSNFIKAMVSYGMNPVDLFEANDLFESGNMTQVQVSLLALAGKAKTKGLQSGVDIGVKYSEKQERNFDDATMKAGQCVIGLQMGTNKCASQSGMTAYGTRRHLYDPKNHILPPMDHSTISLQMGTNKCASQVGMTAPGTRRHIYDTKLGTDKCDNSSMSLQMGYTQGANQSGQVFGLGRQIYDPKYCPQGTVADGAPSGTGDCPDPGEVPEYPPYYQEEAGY
U5 small nuclear ribonucleoprotein 200 kDa helicase (Homo sapiens), sequence (O75643 whole entry): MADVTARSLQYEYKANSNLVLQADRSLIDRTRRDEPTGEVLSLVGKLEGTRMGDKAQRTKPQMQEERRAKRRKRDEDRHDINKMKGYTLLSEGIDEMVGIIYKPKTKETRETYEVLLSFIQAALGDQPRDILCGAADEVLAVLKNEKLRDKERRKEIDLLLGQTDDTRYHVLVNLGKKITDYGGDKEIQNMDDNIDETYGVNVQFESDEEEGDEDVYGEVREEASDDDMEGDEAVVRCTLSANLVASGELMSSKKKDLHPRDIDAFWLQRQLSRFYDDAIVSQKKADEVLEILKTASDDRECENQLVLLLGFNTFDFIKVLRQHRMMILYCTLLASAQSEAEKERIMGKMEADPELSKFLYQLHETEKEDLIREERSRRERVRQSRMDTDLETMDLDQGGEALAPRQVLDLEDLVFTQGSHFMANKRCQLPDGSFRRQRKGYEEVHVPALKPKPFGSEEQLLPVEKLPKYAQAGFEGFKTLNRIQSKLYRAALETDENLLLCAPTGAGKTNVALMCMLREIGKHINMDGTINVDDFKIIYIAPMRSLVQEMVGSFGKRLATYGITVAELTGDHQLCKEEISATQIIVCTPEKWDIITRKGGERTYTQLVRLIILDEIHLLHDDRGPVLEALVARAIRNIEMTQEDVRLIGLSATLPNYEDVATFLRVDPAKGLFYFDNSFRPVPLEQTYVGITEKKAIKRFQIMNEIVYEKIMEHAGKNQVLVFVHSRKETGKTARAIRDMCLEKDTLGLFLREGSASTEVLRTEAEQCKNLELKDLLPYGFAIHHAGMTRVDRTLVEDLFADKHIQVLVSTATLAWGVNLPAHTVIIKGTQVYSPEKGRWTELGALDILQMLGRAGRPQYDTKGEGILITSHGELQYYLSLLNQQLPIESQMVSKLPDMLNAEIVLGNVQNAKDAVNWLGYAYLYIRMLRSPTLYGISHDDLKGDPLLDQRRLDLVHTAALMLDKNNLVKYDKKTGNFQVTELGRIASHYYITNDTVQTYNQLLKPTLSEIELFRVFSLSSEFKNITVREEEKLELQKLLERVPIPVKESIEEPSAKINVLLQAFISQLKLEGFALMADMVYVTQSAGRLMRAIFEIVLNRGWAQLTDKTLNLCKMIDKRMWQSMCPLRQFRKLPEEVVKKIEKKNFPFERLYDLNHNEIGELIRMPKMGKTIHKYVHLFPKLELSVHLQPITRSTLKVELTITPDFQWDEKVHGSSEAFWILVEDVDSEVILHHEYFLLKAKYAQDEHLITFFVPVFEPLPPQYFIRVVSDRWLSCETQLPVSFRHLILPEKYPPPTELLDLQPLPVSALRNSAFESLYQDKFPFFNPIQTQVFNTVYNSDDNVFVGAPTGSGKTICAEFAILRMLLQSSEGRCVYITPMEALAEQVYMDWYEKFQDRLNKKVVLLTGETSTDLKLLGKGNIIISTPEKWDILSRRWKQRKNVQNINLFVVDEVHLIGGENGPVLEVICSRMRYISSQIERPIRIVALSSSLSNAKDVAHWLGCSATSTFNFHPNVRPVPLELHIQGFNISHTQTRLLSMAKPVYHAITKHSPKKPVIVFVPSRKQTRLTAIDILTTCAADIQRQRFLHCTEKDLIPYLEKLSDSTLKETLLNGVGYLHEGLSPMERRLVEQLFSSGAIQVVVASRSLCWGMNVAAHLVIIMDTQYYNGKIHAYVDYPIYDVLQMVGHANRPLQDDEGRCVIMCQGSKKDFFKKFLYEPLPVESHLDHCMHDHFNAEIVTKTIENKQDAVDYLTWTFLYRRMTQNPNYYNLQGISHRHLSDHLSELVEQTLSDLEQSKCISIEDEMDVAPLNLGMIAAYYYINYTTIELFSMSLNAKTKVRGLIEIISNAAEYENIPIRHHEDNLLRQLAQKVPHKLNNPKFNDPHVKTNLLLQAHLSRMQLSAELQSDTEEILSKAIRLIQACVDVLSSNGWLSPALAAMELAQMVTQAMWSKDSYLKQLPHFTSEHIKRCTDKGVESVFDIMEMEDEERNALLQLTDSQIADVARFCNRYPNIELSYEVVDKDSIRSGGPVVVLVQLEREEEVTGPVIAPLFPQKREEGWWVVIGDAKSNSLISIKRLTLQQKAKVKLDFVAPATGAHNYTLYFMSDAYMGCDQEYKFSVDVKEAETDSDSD
Sequestosome-1 (Homo sapiens), sequence (Q13501 whole entry): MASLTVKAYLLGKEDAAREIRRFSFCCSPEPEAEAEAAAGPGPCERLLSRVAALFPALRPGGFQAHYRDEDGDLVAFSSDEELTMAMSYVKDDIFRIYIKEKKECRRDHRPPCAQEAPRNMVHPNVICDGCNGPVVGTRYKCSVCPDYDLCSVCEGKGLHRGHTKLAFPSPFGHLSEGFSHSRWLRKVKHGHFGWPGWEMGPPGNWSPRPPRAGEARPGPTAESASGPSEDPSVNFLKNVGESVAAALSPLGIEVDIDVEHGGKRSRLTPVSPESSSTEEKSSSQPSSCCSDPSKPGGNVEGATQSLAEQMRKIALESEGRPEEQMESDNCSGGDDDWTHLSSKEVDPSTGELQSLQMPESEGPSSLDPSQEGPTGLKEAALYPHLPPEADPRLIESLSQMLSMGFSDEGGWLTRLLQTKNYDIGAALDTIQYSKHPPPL

Structure (SMILES): C=CC(=O)Nc1ccccc1Nc1nc(Nc2ccc(N3CCN(C)CC3)cc2)ncc1Cl
inhibition [1]: 8.6%
inhibition [2]: -10%

Structure (SMILES): COc1cc(O)c2c(c1)/C=C/C[C@H](O)[C@H](O)C(=O)/C=C\C[C@H](C)OC2=O
inhibition [3]: 16.8%

Activity [4]: Active
Activity [5]: Active
Activity [6]: Active
Activity [7]: Active
Activity [8]: Active
Activity [10]: Active
Activity [11]: Active
Activity [12]: Active
Activity [13]: Active
Activity [14]: Active
Activity [15]: Active
Activity [16]: Active
Activity [17]: Active
Activity [18]: Active
Activity [19]: Active
Activity [20]: Active
Activity [21]: Active
Activity [22]: Active
Activity [23]: Active
Activity [24]: Active
Activity [25]: Active
Activity [26]: Active
Activity [27]: Active
Structure (SMILES): C=CC(=O)Nc1ccccc1Nc1nc(Nc2ccc(N3CCN(CCOCCOCCOCCNC(=O)CCCC[C@@H]4SC[C@@H]5NC(=O)N[C@@H]54)CC3)cc2)ncc1Cl
Activity [9]: Active
